# Test system: Fibroblast
# Assay: Multiplex assay against human fibroblast
# Format: toxicity, cell-based
# Outline: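 Live cells carried four stains from seeding: Hoechst33342, BioTracker Green Microtubule Cytoskeleton Dye, MitoTracker Red and Annexin V Alexa Fluor 680. They were imaged on a CQ1 microscope at 37°C and 5% CO2 after compound addition. Using CellPathfinder machine-learning gating, cells were split into Hoechst high-intensity objects or normal cells, normal cells into healthy, pyknosed or fragmented nuclei, and pyknosed cells into mitotic or apoptotic; tubulin, mitochondrial-mass and membrane-permeability phenotypes are per cents of healthy-nucleus cells.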
# [1] = 12 h, 1 µM, compound concentration 1 uM, replicate 1
# [2] = 12 h, 1 µM, compound concentration 1 uM, replicate 2
# [3] = 12 h, 10 µM, compound concentration 10 uM, replicate 1
# [4] = 12 h, 10 µM, compound concentration 10 uM, replicate 2
# [5] = 24 h, 1 µM, compound concentration 1 uM, replicate 1
# [6] = 24 h, 1 µM, compound concentration 1 uM, replicate 2
# [7] = 24 h, 10 µM, compound concentration 10 uM, replicate 1
# [8] = 24 h, 10 µM, compound concentration 10 uM, replicate 2
# [9] = 48 h, 1 µM, compound concentration 1 uM, replicate 1
# [10] = 48 h, 1 µM, compound concentration 1 uM, replicate 2
# [11] = 48 h, 10 µM, compound concentration 10 uM, replicate 1
# [12] = 48 h, 10 µM, compound concentration 10 uM, replicate 2
smiles,measurement,setting,value
CCCC(CCC)C(=O)O [VALPROIC ACID],Population Apoptotic (%),[1],42%
same,Population Fragmented Nuclei (%),[1],13%
same,Population Healthy Nuclei (%),[1],65%
same,Population Hoechst High Intensity Objects (%),[1],3%
same,Population Membrane Permeable-Phenotype (%),[1],2%
same,Population Mitochondria Different-Phenotype (%),[1],2%
same,Population Mitotic Cells (%),[1],57%
same,Population Normal (%),[1],96%
same,Population Pyknosed Nuclei (%),[1],21%
same,Population Tubulin-Different-Phenotype (%),[1],27%
same,Population Apoptotic (%),[2],57%
same,Population Fragmented Nuclei (%),[2],20%
same,Population Healthy Nuclei (%),[2],47%
same,Population Hoechst High Intensity Objects (%),[2],8%
same,Population Membrane Permeable-Phenotype (%),[2],10%
same,Population Mitochondria Different-Phenotype (%),[2],14%
same,Population Mitotic Cells (%),[2],42%
same,Population Normal (%),[2],91%
same,Population Pyknosed Nuclei (%),[2],31%
same,Population Tubulin-Different-Phenotype (%),[2],49%
same,Population Apoptotic (%),[3],30%
same,Population Fragmented Nuclei (%),[3],29%
same,Population Healthy Nuclei (%),[3],60%
same,Population Hoechst High Intensity Objects (%),[3],4%
same,Population Membrane Permeable-Phenotype (%),[3],1%
same,Population Mitochondria Different-Phenotype (%),[3],3%
same,Population Mitotic Cells (%),[3],70%
same,Population Normal (%),[3],95%
same,Population Pyknosed Nuclei (%),[3],9%
same,Population Tubulin-Different-Phenotype (%),[3],16%
same,Population Apoptotic (%),[4],43%
same,Population Fragmented Nuclei (%),[4],16%
same,Population Healthy Nuclei (%),[4],53%
same,Population Hoechst High Intensity Objects (%),[4],2%
same,Population Membrane Permeable-Phenotype (%),[4],4%
same,Population Mitochondria Different-Phenotype (%),[4],8%
same,Population Mitotic Cells (%),[4],56%
same,Population Normal (%),[4],97%
same,Population Pyknosed Nuclei (%),[4],30%
same,Population Tubulin-Different-Phenotype (%),[4],41%
same,Population Apoptotic (%),[5],42%
same,Population Fragmented Nuclei (%),[5],11%
same,Population Healthy Nuclei (%),[5],69%
same,Population Hoechst High Intensity Objects (%),[5],5%
same,Population Membrane Permeable-Phenotype (%),[5],1%
same,Population Mitochondria Different-Phenotype (%),[5],2%
same,Population Mitotic Cells (%),[5],57%
same,Population Normal (%),[5],95%
same,Population Pyknosed Nuclei (%),[5],19%
same,Population Tubulin-Different-Phenotype (%),[5],22%
same,Population Apoptotic (%),[6],48%
same,Population Fragmented Nuclei (%),[6],22%
same,Population Healthy Nuclei (%),[6],53%
same,Population Hoechst High Intensity Objects (%),[6],7%
same,Population Membrane Permeable-Phenotype (%),[6],3%
same,Population Mitochondria Different-Phenotype (%),[6],7%
same,Population Mitotic Cells (%),[6],51%
same,Population Normal (%),[6],92%
same,Population Pyknosed Nuclei (%),[6],24%
same,Population Tubulin-Different-Phenotype (%),[6],54%
same,Population Apoptotic (%),[7],50%
same,Population Fragmented Nuclei (%),[7],27%
same,Population Healthy Nuclei (%),[7],66%
same,Population Hoechst High Intensity Objects (%),[7],6%
same,Population Membrane Permeable-Phenotype (%),[7],0%
same,Population Mitochondria Different-Phenotype (%),[7],1%
same,Population Mitotic Cells (%),[7],50%
same,Population Normal (%),[7],93%
same,Population Pyknosed Nuclei (%),[7],5%
same,Population Tubulin-Different-Phenotype (%),[7],21%
same,Population Apoptotic (%),[8],38%
same,Population Fragmented Nuclei (%),[8],30%
same,Population Healthy Nuclei (%),[8],46%
same,Population Hoechst High Intensity Objects (%),[8],3%
same,Population Membrane Permeable-Phenotype (%),[8],5%
same,Population Mitochondria Different-Phenotype (%),[8],4%
same,Population Mitotic Cells (%),[8],61%
same,Population Normal (%),[8],96%
same,Population Pyknosed Nuclei (%),[8],23%
same,Population Tubulin-Different-Phenotype (%),[8],41%
same,Population Apoptotic (%),[9],55%
same,Population Fragmented Nuclei (%),[9],18%
same,Population Healthy Nuclei (%),[9],66%
same,Population Hoechst High Intensity Objects (%),[9],7%
same,Population Membrane Permeable-Phenotype (%),[9],0%
same,Population Mitochondria Different-Phenotype (%),[9],1%
same,Population Mitotic Cells (%),[9],44%
same,Population Normal (%),[9],92%
same,Population Pyknosed Nuclei (%),[9],14%
same,Population Tubulin-Different-Phenotype (%),[9],19%
same,Population Apoptotic (%),[10],48%
same,Population Fragmented Nuclei (%),[10],36%
same,Population Healthy Nuclei (%),[10],44%
same,Population Membrane Permeable-Phenotype (%),[10],4%
same,Population Mitochondria Different-Phenotype (%),[10],7%
same,Population Mitotic Cells (%),[10],51%
same,Population Pyknosed Nuclei (%),[10],19%
same,Population Tubulin-Different-Phenotype (%),[10],55%
same,Population Apoptotic (%),[11],60%
same,Population Fragmented Nuclei (%),[11],30%
same,Population Healthy Nuclei (%),[11],60%
same,Population Hoechst High Intensity Objects (%),[11],1%
same,Population Membrane Permeable-Phenotype (%),[11],0%
same,Population Mitochondria Different-Phenotype (%),[11],1%
same,Population Mitotic Cells (%),[11],40%
same,Population Normal (%),[11],98%
same,Population Pyknosed Nuclei (%),[11],8%
same,Population Tubulin-Different-Phenotype (%),[11],18%
same,Population Fragmented Nuclei (%),[12],33%
same,Population Healthy Nuclei (%),[12],51%
same,Population Hoechst High Intensity Objects (%),[12],5%
same,Population Membrane Permeable-Phenotype (%),[12],6%
same,Population Mitochondria Different-Phenotype (%),[12],5%
same,Population Mitotic Cells (%),[12],39%
same,Population Normal (%),[12],94%
same,Population Pyknosed Nuclei (%),[12],15%
same,Population Tubulin-Different-Phenotype (%),[12],46%
